Compounds with a hit are over-represented: about 11% of the library has one in this group of screens.
Diaph act CS – counter-screen for diaphorase-based assays: diaphorase activators and chemical reducers. Diaphorase/resazurin coupled assay, resorufin fluorescence, 16 min; active compounds read high; 1 = vehicle wells, 0 = NADH-free wells. activation factor at 20 µM. hit rate 0.005% among 190,000. AID 1229;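 active = diaphorase activity raised at least twofold by the compound at 20 µM; inactive = activation factor below 2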
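System – purified diaphorase enzyme from Clostridium kluyveri · Input – enzyme 0.07 U/mL final · Also added – final NADH 0.114 mM, resazurin 0.1 mM · Measured by – fluorescence of resorufin, 544 nm excitation, 590 nm emission · Timing – 16 min enzyme reaction, ambient temperature · Measure – resorufin increase flagging diaphorase activators or reducers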
Diaph inh CS – counter-screen for diaphorase-based assays: diaphorase inhibitors and chemical oxidizers; diaphorase resazurin-to-resorufin fluorescence, NADH, 16 min; bacterial (C. kluyveri) enzyme, not human; hit rate 0.69% among 190,000; inhibition, % at 20 µM;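 active = primary screen inhibition at 20 µM above a set limit, cut at about 50% in these data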;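 note: plate controls were DMSO with full reaction for no effect and wells lacking NADH for full effect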
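material = Clostridium kluyveri diaphorase enzyme | amount = 0.14 U/mL diaphorase, enzyme working solution | schedule = incubation 16 min, room temperature | detection = fluorescence of resorufin formed from resazurin, Ex 544/Em 590 nm | benchmarks = positive control minus NADH, DMSO neutral control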
L major viab – Leishmania major promastigote growth inhibition; Leishmania major promastigotes, resazurin fluorescence viability; inhibition, % at 10 µM; hit rate 9% among 200,000; AID 1063;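 note: promastigotes grown with compound for 44 hours at 28 °C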
WT yeast gro inh – growth inhibition of WT yeast, mitochondrial fusion screen; hit rate 2.1% among 190,000; mitochondrial fusion phenotypic screen, WT strain; inhibition, % at 10 µM; in the data active = inhibition above about 58%; tested in S. cerevisiae
G6PDH counter – counter-screen for G6PDH assay hits: L. mesenteroides G6PDH inhibition; hit rate 0.12% among 200,000; Purified L. mesenteroides G6PDH, diaphorase/resazurin coupled fluorescence, 45 min; inhibition, % at 5 µM
Numbers without * were called inactive; . = no result shown. Cut-off read from the data, not from the text of the source, unless noted: active = inhibition above about 50%; inactive = the rest.

SMILES	Diaph act CS	Diaph inh CS	L major viab	WT yeast gro inh	G6PDH counter
O=C1C2C3C=CC(C4CC34)C2C(=O)N1/N=C/c1cccs1 (centres undefined)	0.9	6	-3	14	5
OC(CNCC1COc2ccccc2O1)COCc1cccs1 (centres undefined)	1	0	92*	-4	-3
Cc1c(C(=O)Nc2ccc(OC(F)(F)F)cc2)sc2nc3n(c(=O)c12)CCC3	1	4	-4	-11	9
COc1ccc(OCC(=O)Nc2ccc3nc(C)sc3c2)cc1	1	0	-3	32	-5
O=C(Nc1cccc(N=Cc2cc(Br)cc(Br)c2O)c1)c1ccco1	0.4	55*	-10	33	39
Cc1ccc2nc(N=C(N)N)nc(C)c2c1	1	-3	26	11	2
CC(=O)Nc1cc(N=Cc2ccc(O)cc2O)c(Cl)cc1Cl	0.8	21	2	-5	4
CC1(C)CC(=O)C2=C(C1)OC(/N=C/N1CCOCC1)=C(C#N)C2c1ccccc1 (centres undefined)	1	1	18	-1	9
c1ccc(-c2ccccc2OCCCN2CCOCC2)cc1	1	2	40	14	8
O=C(c1ccccc1)c1c[nH]c(C(=O)NCc2cccnc2)c1	0.9	10	2	11	3
O=C(Nc1ccc(OC(F)(F)F)cc1)Nc1cccc([N+](=O)[O-])c1	0.9	8	100*	80*	-1
CN1CCN(CCCC(=O)c2ccc(F)cc2)CC1	0.9	14	17	-11	-1
COc1ccc(C(=O)Nc2sc(C)c(-c3ccccc3)c2C#N)cc1OC	0.8	16	26	33	0
CCN1CCc2nc(NC(=O)c3ccccc3)sc2C1	0.9	8	4	81*	8
CC(C)(C)C(=O)Nc1ccc(S(=O)(=O)c2ccc(NC(=O)C(C)(C)C)cc2)cc1	0.8	15	-2	.	-3
COC(=O)c1ccccc1-c1ccc(C(c2c(C)[nH][nH]c2=O)c2c(C)[nH][nH]c2=O)o1	.	.	100*	-1	19
CCOC(=O)C1=C(NC(=S)NC(=O)c2ccccc2)c2ccccc2CC1C(C)C (centres undefined)	0.8	18	20	78*	-5
O=C(c1ccc(Cl)c([N+](=O)[O-])c1)N1CCN(Cc2ccc3c(c2)OCO3)CC1	1.1	-7	82*	5	5
CC1CCCN(c2ccc(C(=O)NCc3ccco3)cc2[N+](=O)[O-])C1 (centres undefined)	0.8	20	73*	33	6
CN1c2ccccc2C(C)(C)C12CC(c1ccc(S(=O)(=O)N3CCCCC3)cc1)=NO2 (centres undefined)	0.7	26	44	7	2
Oc1ccc(/C=N/Nc2nccnc2Cl)c(O)c1	0.7	30	100*	1	2
CCn1c(SCC(=O)Nc2ccc(N3CCOCC3)cc2)nnc1-c1ccc(OC)cc1	1	1	0	17	7
O=C(CCN1C(=O)/C(=C\c2ccccc2Cl)SC1=S)N1CCN(c2ccccc2)CC1	1	-2	91*	-7	-1
COC(=O)C1=C(N)OC2=C(C(=O)CC(C)(C)C2)C1c1ccccc1OCC#N (centres undefined)	1	4	3	1	6
Cn1c(-c2c(N)n(CCc3ccccc3)c3nc4ccccc4nc23)nc2ccccc21	0.9	14	100*	50	4
SMILES	Diaph act CS	Diaph inh CS	L major viab	WT yeast gro inh	G6PDH counter
COc1ccccc1CC(=O)Nc1ccc2c(c1)C(=O)NC2=O	1	-3	100*	-16	0
Cc1ccc(S(=O)(=O)N2CCCCC2)cc1NC(=O)COC(=O)Cc1cccc(C(F)(F)F)c1	0.8	23	-1	6	11
Cc1nc(C)c(C(=O)Nc2ccc(Oc3ccccc3)cc2)o1	0.8	22	76*	14	-20
CCOC(=O)C1=C(C)N(C)C(=O)NC1c1c(C)nn(-c2ccc(C)cc2)c1Cl (centres undefined)	1	2	0	15	4
O=C(NCCCN1CCOCC1)c1sc2cc(F)ccc2c1Cl	1	4	93*	3	1
COc1ccccc1Cn1c(-c2ccccc2OC)nc2ccccc21	1.1	-6	98*	72*	-2
O=C(c1cnc2n(c1=O)CCS2)N1CCN(c2ccccc2Cl)CC1	0.9	11	-6	2	14
CC(=O)Nc1ccc2c(CSc3nnc(-c4cccnc4)n3-c3ccc(C)cc3C)cc(=O)oc2c1	0.7	28	57*	6	13
CC(=O)c1ccc(NC(=O)CC23CC4CC(C2)CC(n2nnc(C)n2)(C4)C3)cc1	0.8	18	10	-2	8

Screens deposited in PubChem BioAssay by several laboratories.
